Source: ChEMBL document CHEMBL3352237, “Synthesis and biological evaluation of novel peptide BF2 as an antibacterial agent against clinical isolates of vancomycin-resistant enterococci” (J Med Chem, 2014)
In brackets after ≈: the same amount, converted by molar mass.

Legend:
Type in all cases: functional
[1] = system: Enterococcus faecium; test: Antibacterial activity against vancomycin-resistant Enterococcus faecium clinical isolate 17301 after overnight incubation by two-fold serial dilution method
[2] = system: Enterococcus faecium; test: Antibacterial activity against vancomycin-resistant Enterococcus faecium clinical isolate 18906 after overnight incubation by two-fold serial dilution method
[3] = system: Enterococcus faecium; test: Antibacterial activity against vancomycin-resistant Enterococcus faecium clinical isolate 14643 after overnight incubation by two-fold serial dilution method
[4] = system: Enterococcus faecium; test: Antibacterial activity against vancomycin-resistant Enterococcus faecium clinical isolate 7/27 after overnight incubation by two-fold serial dilution method
[5] = system: Enterococcus faecium; test: Antibacterial activity against vancomycin-resistant Enterococcus faecium clinical isolate 3864 after overnight incubation by two-fold serial dilution method
[6] = system: Enterococcus faecium; test: Antibacterial activity against vancomycin-resistant Enterococcus faecium clinical isolate 5484 after overnight incubation by two-fold serial dilution method
[7] = system: Enterococcus faecium; test: Antibacterial activity against vancomycin-resistant Enterococcus faecium clinical isolate 16115 after overnight incubation by two-fold serial dilution method
[8] = system: Enterococcus faecium; test: Antibacterial activity against vancomycin-resistant Enterococcus faecium clinical isolate 30/48 after overnight incubation by two-fold serial dilution method
[9] = system: Enterococcus faecium; test: Antibacterial activity against vancomycin-resistant Enterococcus faecium clinical isolate 31386 after overnight incubation by two-fold serial dilution method
[10] = system: Enterococcus faecium; test: Antibacterial activity against vancomycin-resistant Enterococcus faecium clinical isolate 28/211 after overnight incubation by two-fold serial dilution method
[11] = system: Enterococcus faecium; test: Antibacterial activity against vancomycin-resistant Enterococcus faecium clinical isolate 31176 after overnight incubation by two-fold serial dilution method
[12] = system: Enterococcus faecium; test: Antibacterial activity against vancomycin-resistant Enterococcus faecium clinical isolate 27/221 after overnight incubation by two-fold serial dilution method
[13] = system: Enterococcus; test: Antibacterial activity against vancomycin-resistant Enterococcus ATCC 29212 after overnight incubation by two-fold serial dilution method
[14] = system: Enterococcus faecium; test: Antibacterial activity against vancomycin-resistant Enterococcus faecium clinical isolate 16475 after overnight incubation by two-fold serial dilution method
[15] = system: Enterococcus faecium; test: Antibacterial activity against vancomycin-resistant Enterococcus faecium clinical isolate 8/224 after overnight incubation by two-fold serial dilution method
[16] = system: Enterococcus faecium; test: Antibacterial activity against vancomycin-resistant Enterococcus faecium clinical isolate 10177 after overnight incubation by two-fold serial dilution method
[17] = system: Enterococcus faecium; test: Antibacterial activity against vancomycin-resistant Enterococcus faecium clinical isolate 13246 after overnight incubation by two-fold serial dilution method
[18] = system: Enterococcus faecium; test: Antibacterial activity against vancomycin-resistant Enterococcus faecium clinical isolate 151495 after overnight incubation by two-fold serial dilution method
[19] = system: Enterococcus faecium; test: Antibacterial activity against vancomycin-resistant Enterococcus faecium clinical isolate 147969 after overnight incubation by two-fold serial dilution method
[20] = system: Enterococcus faecium; test: Antibacterial activity against vancomycin-resistant Enterococcus faecium clinical isolate 12/266 after overnight incubation by two-fold serial dilution method
[21] = system: Enterococcus faecium; test: Antibacterial activity against vancomycin-resistant Enterococcus faecium clinical isolate 27/16917 after overnight incubation by two-fold serial dilution method; conditions: isolate 27/1691
[22] = system: Enterococcus faecium; test: Antibacterial activity against vancomycin-resistant Enterococcus faecium clinical isolate 5396 after overnight incubation by two-fold serial dilution method
[23] = system: Enterococcus; test: Antibacterial activity against vancomycin-resistant Enterococcus ATCC 51299 after overnight incubation by two-fold serial dilution method
[24] = system: Enterococcus faecium; test: Antibacterial activity against vancomycin-resistant Enterococcus faecium clinical isolate 15/213 after overnight incubation by two-fold serial dilution method
[25] = system: Enterococcus faecium; test: Antibacterial activity against vancomycin-resistant Enterococcus faecium clinical isolate 6/22 after overnight incubation by two-fold serial dilution method
[26] = system: Enterococcus faecium; test: Antibacterial activity against vancomycin-resistant Enterococcus faecium clinical isolate 29/203 after overnight incubation by two-fold serial dilution method
[27] = system: Enterococcus faecium; test: Antibacterial activity against vancomycin-resistant Enterococcus faecium clinical isolate 23/240 after overnight incubation by two-fold serial dilution method
[28] = system: Enterococcus; test: Antibacterial activity against Enterococcus infected in Wistar albino rat assessed as reduction in cell count at 25 mg/kg, iv after 1 hr relative to control; set-up: scale not given: the % may be the effect or the level left
Outline: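 Female Wistar albino rats, 40−45 days old, 125−150 g, 5 groups of 3. Enterococci were grown to log phase in MH broth, centrifuged at 1000g for 15 min, and diluted in PBS to 4 × 10^6 CFU/mL. Rats were inoculated i.v. and treated i.v. 1 h later with 12.5, 25 or 37.5 mg/kg peptide, PBS vehicle, or linezolid 25 mg/kg. Tail-vein blood taken 1 h post-treatment was plated on blood agar, incubated overnight at 37 °C, and colonies counted.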

[29] = system: Enterococcus faecium; test: Antibacterial activity against vancomycin-resistant Enterococcus faecium clinical isolate 12875 after overnight incubation by two-fold serial dilution method
[30] = system: Enterococcus; test: Antibacterial activity against vancomycin-resistant Enterococcus ATCC 29212 by checkerboard titration method in presence of linezolid
[31] = system: Enterococcus; test: Antibacterial activity against vancomycin-resistant Enterococcus ATCC 51299 by checkerboard titration method in presence of vancomycin
[32] = system: Enterococcus; test: Antibacterial activity against vancomycin-resistant Enterococcus ATCC 51299 by checkerboard titration method in presence of linezolid
[33] = system: Enterococcus; test: Antibacterial activity against vancomycin-resistant Enterococcus ATCC 29212 by checkerboard titration method in presence of vancomycin

Row | Compound | MIC [2] | MIC [5] | MIC [6] | MIC [8] | MIC [9] | MIC [10] | MIC [11] | MIC [12] | MIC [13] | MIC [15] | MIC [16] | MIC [19] | MIC [21] | MIC [22] | MIC [23] | MIC [25] | MIC [27] | MIC [29] | also measured
1 | CC(=O)NC[C@H]1CN(c2ccc(N3CCOCC3)c(F)c2)C(=O)O1 [LINEZOLID] | 2 mg/L (≈ 5.93 µM) | 2 mg/L (≈ 5.93 µM) | 1 mg/L (≈ 2.96 µM) | 2 mg/L (≈ 5.93 µM) | 2 mg/L (≈ 5.93 µM) | 2 mg/L (≈ 5.93 µM) | 1 mg/L (≈ 2.96 µM) | 1 mg/L (≈ 2.96 µM) | 1 mg/L (≈ 2.96 µM) | 1 mg/L (≈ 2.96 µM) | 1 mg/L (≈ 2.96 µM) | 1 mg/L (≈ 2.96 µM) | 1 mg/L (≈ 2.96 µM) | 1 mg/L (≈ 2.96 µM) | 2 mg/L (≈ 5.93 µM) | 1 mg/L (≈ 2.96 µM) | 1 mg/L (≈ 2.96 µM) | 1 mg/L (≈ 2.96 µM) | MIC [1]: 1 mg/L (≈ 2.96 µM); MIC [3]: 2 mg/L (≈ 5.93 µM); MIC [4]: 2 mg/L (≈ 5.93 µM); MIC [7]: 1 mg/L (≈ 2.96 µM); MIC [14]: 1 mg/L (≈ 2.96 µM); MIC [17]: 2 mg/L (≈ 5.93 µM); MIC [18]: 1 mg/L (≈ 2.96 µM); MIC [20]: 2 mg/L (≈ 5.93 µM); MIC [24]: 1 mg/L (≈ 2.96 µM); MIC [26]: 1 mg/L (≈ 2.96 µM); Activity [28]: 93.8%
2 | CN[C@H](CC(C)C)C(=O)N[C@H]1C(=O)N[C@@H](CC(N)=O)C(=O)N[C@H]2C(=O)N[C@H]3C(=O)N[C@H](C(=O)N[C@H](C(=O)O)c4cc(O)cc(O)c4-c4cc3ccc4O)[C@H](O)c3ccc(c(Cl)c3)Oc3cc2cc(c3O[C@@H]2O[C@H](CO)[C@@H](O)[C@H](O)[C@H]2O[C@H]2C[C@](C)(N)[C@H](O)[C@H](C)O2)Oc2ccc(cc2Cl)[C@H]1O [VANCOMYCIN] | 64 mg/L (≈ 44.2 µM) | 64 mg/L (≈ 44.2 µM) | 64 mg/L (≈ 44.2 µM) | 64 mg/L (≈ 44.2 µM) | 64 mg/L (≈ 44.2 µM) | 64 mg/L (≈ 44.2 µM) | 64 mg/L (≈ 44.2 µM) | 64 mg/L (≈ 44.2 µM) | 2 mg/L (≈ 1.38 µM) | 64 mg/L (≈ 44.2 µM) | 64 mg/L (≈ 44.2 µM) | 64 mg/L (≈ 44.2 µM) | 64 mg/L (≈ 44.2 µM) | 64 mg/L (≈ 44.2 µM) | 64 mg/L (≈ 44.2 µM) | 64 mg/L (≈ 44.2 µM) | 64 mg/L (≈ 44.2 µM) | 64 mg/L (≈ 44.2 µM) | –
3 | H-FLPLIGRVLSGIL-NH2 [TEMPORIN A] | – | – | – | – | – | – | – | – | – | – | – | – | – | – | – | – | – | – | fractional inhibitory concentration index (FICI) [30]: 0.75; fractional inhibitory concentration index (FICI) [31]: 1.5; fractional inhibitory concentration index (FICI) [32]: 0.75; fractional inhibitory concentration index (FICI) [33]: 1.25
